Source: ChEMBL document CHEMBL1145884, “Synthesis and biological activity of novel 1beta-methylcarbapenems with oxyiminopyrrolidinylamide moiety” (2003)
Values after ≈ are worked out from the molar mass of the structure shown. Each block holds one compound with its values, some of them ahead of it.

Assays:
[1] = tested on: Klebsiella pneumoniae; test: Compound was evaluated for its antibacterial activity against Klebsiella pneumoniae 5 ESBL; type: functional
[2] = tested on: Klebsiella pneumoniae; test: Compound was evaluated for its antibacterial activity against Klebsiella pneumoniae 7 ESBL; type: functional
[3] = tested on: Klebsiella pneumoniae; test: Compound was evaluated for its antibacterial activity against Klebsiella pneumoniae 4 ESBL; type: functional
[4] = tested on: Klebsiella pneumoniae; test: Compound was evaluated for its antibacterial activity against Klebsiella pneumoniae 1 ESBL; type: functional
[5] = tested on: Klebsiella pneumoniae; test: Compound was evaluated for its antibacterial activity against Klebsiella pneumoniae 2 ESBL; type: functional
[6] = tested on: Salmonella typhimurium; test: Compound was evaluated for its antibacterial activity against Salmonella Typhimurium 1; type: functional, Salmonella enterica subsp. enterica serovar Typhimurium; conditions: Salmonella enterica
[7] = tested on: Escherichia coli; test: Compound was evaluated for its antibacterial activity against Escherichia coli 0157:H7; type: functional
[8] = tested on: Salmonella enteritidis; test: Compound was evaluated for its antibacterial activity against […] enteritidis 1; type: functional, Salmonella enterica subsp. enterica serovar Enteritidis; conditions: Salmonella enterica
[9] = tested on: Escherichia coli; test: Compound was evaluated for its antibacterial activity against Escherichia coli ATCC 25922; type: functional
[10] = tested on: Salmonella enteritidis; test: Compound was evaluated for its antibacterial activity against […] enteritidis 2; type: functional, Salmonella enterica subsp. enterica serovar Enteritidis; conditions: Salmonella enterica
[11] = tested on: Klebsiella aerogenes; test: Antibacterial activity against Klebsiella aerogenes 1522E; type: functional
Method in brief: (§1)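 MIC was determined by agar dilution on Mueller–Hinton medium.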

[12] = tested on: Pseudomonas aeruginosa; test: Antibacterial activity against Pseudomonas aeruginosa 9027; type: functional; method in brief: as §1
[13] = tested on: Escherichia coli; test: Compound was evaluated for its antibacterial activity against Escherichia coli DC 0; type: functional
[14] = tested on: Escherichia coli; test: Compound was evaluated for its antibacterial activity against Escherichia coli CCARM 1113 MDR; type: functional
[15] = tested on: Escherichia coli; test: Compound was evaluated for its antibacterial activity against Escherichia coli CCARM 1108 MDR; type: functional
[16] = tested on: Shigella sonnei; test: Compound was evaluated for its antibacterial activity against Shigella sonnei ATCC 9290; type: functional
[17] = tested on: Klebsiella pneumoniae; test: Compound was evaluated for its antibacterial activity against Klebsiella pneumoniae 9 ESBL; type: functional
[18] = tested on: Enterobacter cloacae; test: Compound was evaluated for its antibacterial activity against Enterobacter cloacae P99; type: functional
[19] = tested on: Pseudomonas aeruginosa; test: Antibacterial activity against Pseudomonas aeruginosa 1771M; type: functional; method in brief: as §1
[20] = tested on: Pseudomonas aeruginosa; test: Compound was evaluated for its antibacterial activity against Pseudomonas aeruginosa 2 MDR; type: functional
[21] = tested on: Klebsiella pneumoniae; test: Compound was evaluated for its antibacterial activity against Klebsiella pneumoniae 8 ESBL; type: functional
[22] = tested on: Escherichia coli; test: Compound was evaluated for its antibacterial activity against Escherichia coli CCARM 1111 MDR; type: functional
[23] = tested on: Klebsiella pneumoniae; test: Compound was evaluated for its antibacterial activity against Klebsiella pneumoniae 6 ESBL; type: functional
[24] = tested on: Klebsiella oxytoca; test: Compound was evaluated for its antibacterial activity against Klebsiella oxytoca 1082E; type: functional
[25] = tested on: Escherichia coli; test: Compound was evaluated for its antibacterial activity against Escherichia coli CCARM 1116 MDR; type: functional
[26] = tested on: Escherichia coli; test: Compound was evaluated for its antibacterial activity against Escherichia coli CCARM 1114 MDR; type: functional
[27] = tested on: Staphylococcus aureus; test: Antibacterial activity against Staphylococcus aureus 503; type: functional
[28] = tested on: Pseudomonas aeruginosa; test: Compound was evaluated for its antibacterial activity against Pseudomonas aeruginosa 1 MDR; type: functional
[29] = tested on: Klebsiella pneumoniae; test: Compound was evaluated for its antibacterial activity against Klebsiella pneumoniae 3 ESBL; type: functional
[30] = tested on: Staphylococcus aureus; test: Antibacterial activity against Staphylococcus aureus 285; type: functional
[31] = tested on: Escherichia coli; test: Antibacterial activity against Escherichia coli 078; type: functional; method in brief: as §1
[32] = tested on: Shigella flexneri; test: Compound was evaluated for its antibacterial activity against Shigella flexneri ATCC 9199; type: functional
[33] = tested on: Pseudomonas aeruginosa; test: Compound was evaluated for its antibacterial activity against Pseudomonas aeruginosa 3 MDR; type: functional
[34] = tested on: Enterobacter cloacae; test: Antibacterial activity against Enterobacter cloacae 1321E; type: functional; method in brief: as §1
[35] = tested on: Salmonella typhimurium; test: Compound was evaluated for its antibacterial activity against Salmonella Typhimurium; type: functional, Salmonella enterica subsp. enterica serovar Typhimurium; conditions: Salmonella enterica
[36] = tested on: Escherichia coli; test: Compound was evaluated for its antibacterial activity against Escherichia coli DC 2; type: functional
[37] = tested on: Salmonella enteritidis; test: Compound was evaluated for its antibacterial activity against […] enteritidis; type: functional, Salmonella enterica subsp. enterica serovar Enteritidis; conditions: Salmonella enterica
[38] = tested on: Pseudomonas aeruginosa; test: Compound was evaluated for its antibacterial activity against Pseudomonas aeruginosa ATCC 27853; type: functional
[39] = tested on: Escherichia coli; test: Compound was evaluated for its antibacterial activity against Escherichia coli TEM; type: functional
[40] = Compound was evaluated for its relative half life of hydrolysis to meropenem by partially purified porcine renal dihydropeptidase-I (DHP-I); type: functional; conditions: Sus scrofa
[41] = tested on: Salmonella typhimurium; test: Antibacterial activity against Salmonella Typhimurium; type: functional, Salmonella enterica subsp. enterica serovar Typhimurium; conditions: Salmonella enterica; method in brief: as §1
[42] = tested on: Streptococcus pyogenes; test: Antibacterial activity against Streptococcus pyogenes 308A; type: functional
[43] = tested on: Salmonella enteritidis; test: Compound was evaluated for its antibacterial activity against […] enteritidis 3; type: functional, Salmonella enterica subsp. enterica serovar Enteritidis; conditions: Salmonella enterica
[44] = tested on: Escherichia coli; test: Compound was evaluated for its antibacterial activity against Escherichia coli CCARM 1110 MDR; type: functional
[45] = tested on: Salmonella typhimurium; test: Compound was evaluated for its antibacterial activity against Salmonella Typhimurium 2; type: functional, Salmonella enterica subsp. enterica serovar Typhimurium; conditions: Salmonella enterica
[46] = tested on: Escherichia coli; test: Compound was evaluated for its antibacterial activity against Escherichia coli CCARM 1112 MDR; type: functional
[47] = tested on: Escherichia coli; test: Compound was evaluated for its antibacterial activity against Escherichia coli CCARM 1115 MDR; type: functional
[48] = tested on: Escherichia coli; test: Compound was evaluated for its antibacterial activity against Escherichia coli CCARM 1109 MDR; type: functional
[49] = tested on: Staphylococcus aureus; test: Antibacterial activity against Staphylococcus aureus SG 511; type: functional
[50] = tested on: Escherichia coli; test: Antibacterial activity against Escherichia coli 1507E; type: functional; method in brief: as §1
[51] = tested on: Klebsiella pneumoniae; test: Compound was evaluated for its antibacterial activity against Klebsiella pneumoniae 10 ESBL; type: functional
[52] = tested on: Escherichia coli; test: Compound was evaluated for its antibacterial activity against Escherichia coli CCARM 1117 MDR; type: functional
[53] = tested on: Pseudomonas aeruginosa; test: Antibacterial activity against Pseudomonas aeruginosa 1592E
[54] = tested on: Pseudomonas aeruginosa; test: as above; remark: listed apart in the source

MIC [1]: 0.016 µg/mL (≈ 0.0365 µM)
MIC [2]: 0.06 µg/mL (≈ 0.137 µM)
MIC [3]: 0.03 µg/mL (≈ 0.0684 µM)
MIC [4]: 0.03 µg/mL (≈ 0.0684 µM)
MIC [5]: 0.03 µg/mL (≈ 0.0684 µM)
MIC [6]: 0.016 µg/mL (≈ 0.0365 µM)
MIC [7]: 0.016 µg/mL (≈ 0.0365 µM)
MIC [8]: 0.016 µg/mL (≈ 0.0365 µM)
MIC [9]: 0.016 µg/mL (≈ 0.0365 µM)
MIC [10]: ≤ 0.008 µg/mL
MIC [11]: 0.025 µg/mL (≈ 0.057 µM)
MIC [12]: 0.391 µg/mL (≈ 0.892 µM)
MIC [13]: 0.03 µg/mL (≈ 0.0684 µM)
MIC [14]: 0.06 µg/mL (≈ 0.137 µM)
MIC [15]: 0.03 µg/mL (≈ 0.0684 µM)
MIC [16]: 0.016 µg/mL (≈ 0.0365 µM)
MIC [17]: 0.03 µg/mL (≈ 0.0684 µM)
MIC [18]: 0.13 µg/mL (≈ 0.296 µM)
MIC [19]: 0.195 µg/mL (≈ 0.445 µM)
MIC [20]: 8 µg/mL (≈ 18.2 µM)
MIC [21]: 0.25 µg/mL (≈ 0.57 µM)
MIC [22]: 0.016 µg/mL (≈ 0.0365 µM)
MIC [23]: 0.03 µg/mL (≈ 0.0684 µM)
MIC [24]: 0.13 µg/mL (≈ 0.296 µM)
MIC [25]: 0.016 µg/mL (≈ 0.0365 µM)
MIC [26]: 0.13 µg/mL (≈ 0.296 µM)
MIC [27]: 0.098 µg/mL (≈ 0.223 µM)
MIC [28]: 1 µg/mL (≈ 2.28 µM)
MIC [29]: 0.13 µg/mL (≈ 0.296 µM)
MIC [30]: 0.195 µg/mL (≈ 0.445 µM)
MIC [31]: 0.025 µg/mL (≈ 0.057 µM)
MIC [32]: 0.016 µg/mL (≈ 0.0365 µM)
MIC [33]: 8 µg/mL (≈ 18.2 µM)
MIC [34]: 0.013 µg/mL (≈ 0.0296 µM)
MIC [35]: 0.03 µg/mL (≈ 0.0684 µM)
MIC [36]: 0.016 µg/mL (≈ 0.0365 µM)
MIC [37]: 0.016 µg/mL (≈ 0.0365 µM)
MIC [38]: 1 µg/mL (≈ 2.28 µM)
MIC [39]: 0.016 µg/mL (≈ 0.0365 µM)
MIC [41]: 0.025 µg/mL (≈ 0.057 µM)
MIC [42]: 0.013 µg/mL (≈ 0.0296 µM)
MIC [43]: 0.016 µg/mL (≈ 0.0365 µM)
MIC [44]: 0.06 µg/mL (≈ 0.137 µM)
MIC [45]: 0.03 µg/mL (≈ 0.0684 µM)
MIC [46]: 0.016 µg/mL (≈ 0.0365 µM)
MIC [47]: 0.03 µg/mL (≈ 0.0684 µM)
MIC [48]: 0.06 µg/mL (≈ 0.137 µM)
MIC [49]: 0.195 µg/mL (≈ 0.445 µM)
MIC [50]: 0.025 µg/mL (≈ 0.057 µM)
MIC [51]: 0.016 µg/mL (≈ 0.0365 µM)
MIC [52]: 0.03 µg/mL (≈ 0.0684 µM)
MIC [53]: 0.391 µg/mL (≈ 0.892 µM)
SMILES: C[C@@H](O)[C@H]1C(=O)N2C(C(=O)O)=C(S[C@@H]3CN[C@H](C(=O)N4CC/C(=N/O)C4)C3)[C@H](C)[C@H]12
relative t1/2 (DHP-I hydrolysis vs meropenem) [40]: 1.03

MIC [11]: 0.098 µg/mL (≈ 0.21 µM)
MIC [12]: 0.195 µg/mL (≈ 0.417 µM)
MIC [19]: 0.098 µg/mL (≈ 0.21 µM)
MIC [27]: 0.098 µg/mL (≈ 0.21 µM)
MIC [30]: 0.195 µg/mL (≈ 0.417 µM)
MIC [31]: 0.025 µg/mL (≈ 0.0535 µM)
MIC [34]: 0.049 µg/mL (≈ 0.105 µM)
MIC [54]: 0.098 µg/mL (≈ 0.21 µM)
MIC [41]: 0.098 µg/mL (≈ 0.21 µM)
MIC [42]: 0.002 µg/mL (≈ 0.00428 µM)
MIC [49]: 0.098 µg/mL (≈ 0.21 µM)
MIC [50]: 0.049 µg/mL (≈ 0.105 µM)
SMILES: C[C@@H](O)[C@H]1C(=O)N2C(C(=O)O)=C(S[C@@H]3CN[C@H](C(=O)N4C/C(=N\O)C(CN)C4)C3)[C@H](C)[C@H]12 (stereo partly specified)
relative t1/2 (DHP-I hydrolysis vs meropenem) [40]: 0.31
